In brackets after ≈: the same amount, converted by molar mass. Blank lines part the entries; values can stand above or below the compound they belong to.
Key:
[1] = Passive permeability of the compound in dog RRCK cells; type: ADME, cell-based, Canis lupus familiaris, MDCKII-LE; conditions: MDCK, read-out: permeability
Outline: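 Passive permeability measured in the RRCK cell line; reported as 10^-6 cm/s.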

Hexokinase-4 [2] = biological target: T1, Hexokinase-4 (Homo sapiens, UniProt P35557); assay: Activation of recombinant human glucokinase assessed measuring rate of glucose 6-phosphate formation using G6PDH/NADP coupling
T1 sequence (P35557 whole entry): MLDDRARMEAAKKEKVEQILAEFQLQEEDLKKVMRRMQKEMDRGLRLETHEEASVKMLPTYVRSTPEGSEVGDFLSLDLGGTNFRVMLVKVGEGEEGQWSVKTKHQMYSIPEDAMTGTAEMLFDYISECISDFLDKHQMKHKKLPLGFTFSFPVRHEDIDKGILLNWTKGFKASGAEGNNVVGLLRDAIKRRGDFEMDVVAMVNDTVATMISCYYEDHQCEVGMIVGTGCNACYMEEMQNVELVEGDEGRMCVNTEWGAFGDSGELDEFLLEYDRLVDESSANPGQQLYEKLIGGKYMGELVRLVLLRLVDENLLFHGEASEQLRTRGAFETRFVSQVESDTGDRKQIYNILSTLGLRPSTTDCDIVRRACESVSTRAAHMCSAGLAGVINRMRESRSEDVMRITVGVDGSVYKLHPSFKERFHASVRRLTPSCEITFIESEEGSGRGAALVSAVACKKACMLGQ

[3] = Kinetic solubility of the compound; type: physicochemical; conditions: read-out: Kinetic_solubility
[4] = Intrinsic clearance of the compound in human liver microsomes; type: ADME, Microsome; conditions: read-out: CLH
Outline: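 Human liver microsomal stability; intrinsic clearance expressed as ml/min/kg.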

[5] = Lipophilicity, log D of the compound by shake flask method; type: physicochemical; conditions: octanol/water
[6] = AUC in Wistar-Han rat at 1 mg/kg, iv; type: ADME, organism-based; set-up: dose 1 mg/kg, route intravenous; conditions: plasma
Outline: (§1)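 Pharmacokinetics in Wistar-Han rats, n = 3 animals per group. Intravenous dosing was at 1 mg/kg, and oral dosing was at 5 mg/kg. Plasma AUC, Cmax, t1/2, clearance, Vdss and oral bioavailability were derived. Urine was collected after the i.v. dose to assess renal excretion.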

[7] = Half life in Wistar-Han rat at 5 mg/kg, po; type: ADME, organism-based; set-up: dose 5 mg/kg, route oral; conditions: in vivo
[8] = Cmax in Wistar-Han rat at 5 mg/kg, po; type: ADME, organism-based; set-up: dose 5 mg/kg, route oral; conditions: in vivo
[9] = Fraction unbound in rat plasma; type: ADME, cell-free
[10] = biological target: Voltage-gated inwardly rectifying potassium channel KCNH2 (Homo sapiens, UniProt Q12809); assay: Inhibition of human ERG by patch clamp assay
Rattus norvegicus [11] = assay: Toxicity in Sprague-Dawley rat assessed as hypoglycemia at 10 to 250 mg/kg, po; type: organism-based; set-up: dose 10-250 mg/kg, route oral; conditions: in vivo
Outline: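 Oral glucose tolerance test in overnight-fasted Sprague-Dawley rats. Single oral dose of 10–250 mg/kg (suspension in 30% sulfobutylether/water) given at t = −60 min, then 2 g/kg glucose orally at t = 0. Hypoglycemia defined as blood glucose <60 mg/dL. n = 7/group.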

Rattus norvegicus [12] = assay: Antidiabetic activity in Sprague-Dawley rat assessed as reduction of plasma glucose AUC excursion at 250 mg/kg, po by oral glucose tolerance test; type: functional; set-up: scale not given: the % may be the effect or the level left
Outline: (§2)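 Sprague-Dawley rats fasted overnight, dosed orally at t = −60 min with 10, 25, 100 or 250 mg/kg as suspension in 30% sulfobutylether/water. Oral glucose challenge 2 g/kg at t = 0 min.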

[13] = AUC in Wistar-Han rat at 5 mg/kg, po; type: ADME, organism-based; set-up: dose 5 mg/kg, route oral; conditions: plasma; outline: as §1
[14] = Genotoxicity in micronucleus
[15] = Oral bioavailability in Wistar-Han rat at 5 mg/kg; type: ADME, organism-based; conditions: in vivo
Salmonella typhimurium = assay: Genotoxicity in Salmonella typhimurium by Ames test; type: toxicity, organism-based; conditions: salmonella enterica subsp. enterica serovar typhimurium
[16] = Drug excretion in Wistar-Han rat urine at 1 mg/kg, iv; type: ADME, organism-based; set-up: dose 1 mg/kg, route intravenous; conditions: read-out: Drug excretion
Rattus norvegicus [17] = assay: Antidiabetic activity in po dosed Sprague-Dawley rat assessed as reduction of plasma glucose AUC excursion by oral glucose tolerance test; type: functional, organism-based; outline: as §2
INS1 = assay: Increase of glucose-stimulated insulin secretion in rat INS-1 cells
[18] = Volume of distribution at steady state in Wistar-Han rat at 1 mg/kg, iv; type: ADME, organism-based; set-up: dose 1 mg/kg, route intravenous; conditions: in vivo, read-out: Vdss
Outline: (§3)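 Wistar-Han rats, n = 3 animals/group. Single intravenous dose of 1 mg/kg; plasma pharmacokinetic parameters determined.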

[19] = Half life in Wistar-Han rat at 1 mg/kg, iv; type: ADME, organism-based; set-up: dose 1 mg/kg, route intravenous; conditions: in vivo; outline: as §3
[20] = Clearance in Wistar-Han rat at 1 mg/kg, iv; type: ADME, organism-based; set-up: dose 1 mg/kg, route intravenous; conditions: in vivo; outline: as §3
Hexokinase-4 [21] = biological target: T2, Hexokinase-4 (Rattus norvegicus, UniProt P17712); assay: Activation of recombinant rat glucokinase assessed measuring rate of glucose 6-phosphate formation using G6PDH/NADP coupling
T2 sequence (P17712 whole entry): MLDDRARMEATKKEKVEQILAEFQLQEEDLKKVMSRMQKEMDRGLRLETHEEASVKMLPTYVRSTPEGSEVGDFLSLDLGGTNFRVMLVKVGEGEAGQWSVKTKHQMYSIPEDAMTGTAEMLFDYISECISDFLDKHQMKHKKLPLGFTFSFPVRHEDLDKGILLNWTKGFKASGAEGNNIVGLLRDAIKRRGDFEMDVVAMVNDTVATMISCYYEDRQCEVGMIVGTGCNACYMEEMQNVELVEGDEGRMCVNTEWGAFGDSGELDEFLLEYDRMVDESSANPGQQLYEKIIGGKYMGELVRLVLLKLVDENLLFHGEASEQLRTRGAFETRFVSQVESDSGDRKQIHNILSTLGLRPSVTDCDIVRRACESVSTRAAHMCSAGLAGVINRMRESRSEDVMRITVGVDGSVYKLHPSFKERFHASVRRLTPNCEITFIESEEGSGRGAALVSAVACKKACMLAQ
Outline: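 Recombinant rat glucokinase; glucose 6-phosphate formation rate followed by G6PDH/NADP coupling. Matrix format: activator at 22 concentrations (0 to 100 µM range as printed) × 16 glucose concentrations (0 to 100 mM). Nonessential activator model fitted; EC50 = concentration giving half-maximal reduction in glucose Km.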

[22] = Fraction unbound in human plasma; type: ADME, cell-free
[23] = Cmax in Wistar-Han rat at 1 mg/kg, iv; type: ADME, organism-based; set-up: dose 1 mg/kg, route intravenous; conditions: in vivo; outline: as §3

Sequence of Voltage-gated inwardly rectifying potassium channel KCNH2 (Q12809 whole entry): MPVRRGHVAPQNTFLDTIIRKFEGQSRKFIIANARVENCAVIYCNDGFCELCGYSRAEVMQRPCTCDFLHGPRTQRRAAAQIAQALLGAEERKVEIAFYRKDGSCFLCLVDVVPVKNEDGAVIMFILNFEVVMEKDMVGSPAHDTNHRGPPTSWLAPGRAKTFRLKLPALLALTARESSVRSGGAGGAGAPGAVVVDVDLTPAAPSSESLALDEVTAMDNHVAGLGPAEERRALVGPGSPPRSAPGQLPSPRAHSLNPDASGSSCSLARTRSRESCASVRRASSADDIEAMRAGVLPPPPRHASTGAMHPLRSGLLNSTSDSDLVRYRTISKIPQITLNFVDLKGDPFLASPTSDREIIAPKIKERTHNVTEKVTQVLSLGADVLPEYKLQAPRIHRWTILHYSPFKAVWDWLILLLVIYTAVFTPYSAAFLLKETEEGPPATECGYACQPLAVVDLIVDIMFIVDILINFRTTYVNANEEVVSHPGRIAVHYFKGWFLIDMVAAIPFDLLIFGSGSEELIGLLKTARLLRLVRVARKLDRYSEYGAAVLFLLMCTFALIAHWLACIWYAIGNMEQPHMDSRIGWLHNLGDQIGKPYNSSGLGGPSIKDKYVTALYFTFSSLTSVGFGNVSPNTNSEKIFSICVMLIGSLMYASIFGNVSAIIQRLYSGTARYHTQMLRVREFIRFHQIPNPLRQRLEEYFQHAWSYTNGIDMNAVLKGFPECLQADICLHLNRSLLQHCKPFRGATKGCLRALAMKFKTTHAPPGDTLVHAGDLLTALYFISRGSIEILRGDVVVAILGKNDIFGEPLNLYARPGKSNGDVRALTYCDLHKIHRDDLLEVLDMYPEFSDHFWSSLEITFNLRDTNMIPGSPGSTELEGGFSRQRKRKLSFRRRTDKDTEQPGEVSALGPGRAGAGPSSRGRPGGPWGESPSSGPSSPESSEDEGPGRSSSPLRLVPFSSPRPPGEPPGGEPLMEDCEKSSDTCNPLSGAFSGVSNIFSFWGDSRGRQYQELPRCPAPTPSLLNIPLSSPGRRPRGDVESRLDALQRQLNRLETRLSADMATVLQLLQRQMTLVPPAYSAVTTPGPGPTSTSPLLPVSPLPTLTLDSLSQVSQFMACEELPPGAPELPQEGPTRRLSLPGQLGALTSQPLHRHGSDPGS

- Papp [1]: 10.6 ×10⁻⁶ cm/s
- EC50 (Hexokinase-4 [2]): 980 nM
- solubility kinetic [3]: 69 µM (≈ 31.2 µg/mL)
- CLint scaled [4]: < 8 mL/min/kg
SMILES: CCS(=O)(=O)c1ccc(Oc2cc(C(=O)Nc3cnc(C)cn3)cc3nn(C)cc23)cc1

- logD [5]: 1.87
- Papp [1]: 17 ×10⁻⁶ cm/s
- EC50 (Hexokinase-4 [2]): 620 nM
- solubility kinetic [3]: 123 µM (≈ 53.2 µg/mL)
- CLint scaled [4]: 13.7 mL/min/kg
SMILES: Cc1cnc(NC(=O)c2cc(Oc3cnc(C(=O)N(C)C)cn3)c3cc(C)nn3c2)cn1

SMILES: CCn1cc2c(Oc3cnc(C(=O)N4CCC4)c(F)c3)cc(C(=O)Nc3cnc(C)cn3)cc2n1
- AUC [6]: 1580 ng·h/mL
- logD [5]: 2.01
- half-life [7]: 2.6 h
- Cmax [8]: 1490 ng/mL
- Papp [1]: 16.3 ×10⁻⁶ cm/s
- fraction unbound [9]: 0.18
- IC50 [10]: > 300000 nM
- Activity (Rattus norvegicus [11]): Non-toxic
- Activity (Rattus norvegicus [12]): 22%
- AUC [13]: 5440 ng·h/mL
- Activity [14]: Non-toxic
- bioavailability [15]: 69%
- Activity (Salmonella typhimurium): Non-toxic
- dose excreted [16]: < 1%
- Activity (Rattus norvegicus [17]): Dose-dependent effect
- EC50 (INS1): 170 nM
- EC50 (Hexokinase-4 [2]): 120 nM
- Vd [18]: 0.61 L/kg
- half-life [19]: 1 h
- clearance [20]: 10.5 mL/min/kg
- solubility kinetic [3]: 84.8 µM (≈ 40.3 µg/mL)
- EC50 (Hexokinase-4 [21]): 350 nM
- fraction unbound [22]: 0.2
- Cmax [23]: 1820 ng/mL
- CLint scaled [4]: < 8 mL/min/kg

- Papp [1]: 17.8 ×10⁻⁶ cm/s
- EC50 (Hexokinase-4 [2]): 510 nM
- solubility kinetic [3]: 73 µM (≈ 33.8 µg/mL)
- CLint scaled [4]: < 8 mL/min/kg
SMILES: Cc1cnc(NC(=O)c2cc(Oc3ccc(S(=O)(=O)C4CC4)cc3)c3cn(C)nc3c2)cn1

- Papp [1]: 14.2 ×10⁻⁶ cm/s
- EC50 (Hexokinase-4 [2]): 310 nM
- solubility kinetic [3]: 2.3 µM (≈ 1.07 µg/mL)
- CLint scaled [4]: < 8 mL/min/kg
SMILES: CCCn1cc2c(Oc3ccc(S(C)(=O)=O)cc3)cc(C(=O)Nc3cnc(C)cn3)cc2n1

- solubility kinetic [3]: 27 µM (≈ 12.2 µg/mL)
- CLint scaled [4]: < 8.6 mL/min/kg
SMILES: CNS(=O)(=O)c1ccc(Oc2cc(C(=O)Nc3cnc(C)cn3)cc3nn(C)cc23)cc1

- Papp [1]: 6.3 ×10⁻⁶ cm/s
- EC50 (Hexokinase-4 [2]): 1540 nM
- solubility kinetic [3]: 24.4 µM (≈ 11.4 µg/mL)
- CLint scaled [4]: < 8.9 mL/min/kg
SMILES: Cc1cnc(NC(=O)c2cc(Oc3ccc(S(C)(=O)=O)cc3)c3cn(CCO)nc3c2)cn1

- Papp [1]: 20.4 ×10⁻⁶ cm/s
- EC50 (Hexokinase-4 [2]): 1930 nM
- solubility kinetic [3]: 454 µM (≈ 199 µg/mL)
- CLint scaled [4]: < 8 mL/min/kg
SMILES: Cc1cnc(NC(=O)c2cc(Oc3ccc(S(C)(=O)=O)cc3)c3cn(C)nc3c2)cn1

- logD [5]: 0.83
- Papp [1]: 20.8 ×10⁻⁶ cm/s
- EC50 (Hexokinase-4 [2]): 990 nM
- solubility kinetic [3]: 192 µM (≈ 83 µg/mL)
- CLint scaled [4]: < 8.5 mL/min/kg
SMILES: Cc1cnc(NC(=O)c2cc(Oc3cnc(C(=O)N(C)C)cn3)c3cn(C)nc3c2)cn1

- EC50 (Hexokinase-4 [2]): 2320 nM
SMILES: Cc1cnc(NC(=O)c2cc(Oc3ccc(S(N)(=O)=O)cc3)c3cn(C)nc3c2)cn1

- Papp [1]: 11.5 ×10⁻⁶ cm/s
- EC50 (Hexokinase-4 [2]): 910 nM
- solubility kinetic [3]: 446 µM (≈ 193 µg/mL)
- CLint scaled [4]: < 8 mL/min/kg
SMILES: Cc1cnc(NC(=O)c2cc(Oc3cnc(C(=O)N(C)C)nc3)c3cn(C)nc3c2)cn1

- Papp [1]: 11.9 ×10⁻⁶ cm/s
- EC50 (Hexokinase-4 [2]): 340 nM
- solubility kinetic [3]: 70 µM (≈ 32.3 µg/mL)
- CLint scaled [4]: < 8 mL/min/kg
SMILES: Cc1cnc(NC(=O)c2cc(Oc3cnc(C(=O)N4CCC4)c(F)c3)c3cn(C)nc3c2)cn1

- Papp [1]: 20.2 ×10⁻⁶ cm/s
- EC50 (Hexokinase-4 [2]): 400 nM
- solubility kinetic [3]: 328 µM (≈ 147 µg/mL)
- CLint scaled [4]: < 8 mL/min/kg
SMILES: Cc1cnc(NC(=O)c2cc(Oc3cnc(C(=O)N(C)C)c(F)c3)c3cn(C)nc3c2)cn1

- Papp [1]: 14.6 ×10⁻⁶ cm/s
- solubility kinetic [3]: 351 µM (≈ 151 µg/mL)
- CLint scaled [4]: 12.3 mL/min/kg
SMILES: Cc1cnc(NC(=O)c2cc(Oc3ccc(C(=O)N(C)C)cc3)c3cn(C)nc3c2)cn1

- Papp [1]: 13.4 ×10⁻⁶ cm/s
- EC50 (Hexokinase-4 [2]): 770 nM
- solubility kinetic [3]: 2.1 µM (≈ 0.948 µg/mL)
- CLint scaled [4]: < 8 mL/min/kg
SMILES: CCn1cc2c(Oc3ccc(S(C)(=O)=O)cc3)cc(C(=O)Nc3cnc(C)cn3)cc2n1

- Papp [1]: 13.6 ×10⁻⁶ cm/s
- EC50 (Hexokinase-4 [2]): 440 nM
- solubility kinetic [3]: 134 µM (≈ 62.5 µg/mL)
- CLint scaled [4]: < 8 mL/min/kg
SMILES: Cc1cnc(NC(=O)c2cc(Oc3ccc(S(=O)(=O)N(C)C)cc3)c3cn(C)nc3c2)cn1

- logD [5]: 1.8
- Papp [1]: 13.8 ×10⁻⁶ cm/s
- EC50 (Hexokinase-4 [2]): 230 nM
- solubility kinetic [3]: 367 µM (≈ 170 µg/mL)
- CLint scaled [4]: 10.4 mL/min/kg
SMILES: CCn1cc2c(Oc3cnc(C(=O)N(C)C)c(F)c3)cc(C(=O)Nc3cnc(C)cn3)cc2n1

- Papp [1]: 15.5 ×10⁻⁶ cm/s
- EC50 (Hexokinase-4 [2]): 2030 nM
- solubility kinetic [3]: 0.5 µM (≈ 0.232 µg/mL)
- CLint scaled [4]: < 8 mL/min/kg
SMILES: Cc1cnc(NC(=O)c2cc(Oc3ccc(S(C)(=O)=O)cc3)c3cn(C4CC4)nc3c2)cn1

- logD [5]: 2.16
- CLint scaled [4]: < 8 mL/min/kg
SMILES: Cc1cnc(NC(=O)c2cc(Oc3cnc(C(=O)N(C)C)cn3)c3cc(C)oc3c2)cn1
